Experimental data as given in ChEMBL document CHEMBL2040839, “Novel cinnamic acid/4-aminoquinoline conjugates bearing non-proteinogenic amino acids: towards the development of potential dual action antimalarials” (Eur J Med Chem, 2012).

Experiments:
[1] = Inhibition of Plasmodium falciparum falcipain 2 using substrate benzoxycarbonyl-Leu-Arg-7-amino-4-methyl-coumarin preincubated for 30 mins before substrate addition by fluorescence assay
Summary of the method: (§1)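 Recombinant enzyme (1 nM) incubated with inhibitor at varied concentrations (from 10 mM DMSO stocks) in 100 mM sodium acetate pH 5.5, 10 mM DTT, 30 min at room temperature. Substrate then added at 25 μM final. Fluorescence monitored continuously for 30 min at room temperature; IC50 from curve fitting. FP3 tested only for compounds with FP2 IC50 < 50 μM.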

Heme = experiment: Inhibition of heme polymerization at 1 mM after 48 hrs by spectrophotometry relative to chloroquine
Summary of the method: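 Hemin chloride in DMSO (5.2 mg/mL) mixed with compound in DMSO (0.1–1 mM), in triplicate; water or DMSO as negative control, 1 mM CQ as positive. β-hematin formation started with 0.2 M acetate buffer pH 4.4, then 48 h at 37 °C. Pellet washed with DMSO, dissolved in 0.2 M NaOH, diluted 1:6 in 0.1 M NaOH, read at 405 nm.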

Plasmodium falciparum = experiment: Antiplasmodial activity against chloroquine-resistant blood-stage Plasmodium falciparum W2 after 48 hrs by flow cytometric analysis; format: functional, organism-based; settings: W2, 48 h
Summary of the method: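 Synchronized ring-stage W2 parasites cultured 48 h with multiple compound concentrations (from 1000× DMSO stocks) in RPMI 1640 with 10% human serum or 0.5% Albumax. Cells then fixed in 1% formaldehyde/PBS pH 7.4 for 48 h at room temperature and stained with YOYO-1 (1 nM) in 0.1% Triton X-100. Parasitemia read by flow cytometry. IC50 taken from percent-of-control parasitemia curves, R2 >0.95.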

[2] = Inhibition of Plasmodium falciparum falcipain 3 using substrate benzoxycarbonyl-Leu-Arg-7-amino-4-methyl-coumarin preincubated for 30 mins before substrate addition by fluorescence assay; summary of the method: as §1

Row | Compound | IC50 [1] [µM] | inhibition (Heme) [%] | IC50 (Plasmodium falciparum) [µM] | IC50 [2] [µM]
1 | COc1ccc(/C=C/C(=O)Nc2ccnc3cc(Cl)ccc23)cc1 | > 50 | < 50 | > 10 | 
2 | O=C(/C=C/c1ccccc1)Nc1ccnc2cc(Cl)ccc12 | > 50 | < 50 | > 10 | 
3 | CC(C)C[C@@H](NC(=O)/C=C/c1ccccc1)C(=O)N[C@H](CCc1ccccc1)C(=O)Nc1ccnc2cc(Cl)ccc12 | 19.6 | < 50 | 4.89 | > 50
4 | CC(C)c1ccc(/C=C/C(=O)Nc2ccnc3cc(Cl)ccc23)cc1 | > 50 | < 50 | > 10 | 
5 | CC(C)C[C@@H](NC(=O)/C=C/c1ccccc1[N+](=O)[O-])C(=O)N[C@H](CCc1ccccc1)C(=O)Nc1ccnc2cc(Cl)ccc12 | > 50 | 50 | 1.66 | 
6 | CC(C)C[C@@H](NC(=O)/C=C/c1ccc(Br)cc1)C(=O)N[C@H](CCc1ccccc1)C(=O)Nc1ccnc2cc(Cl)ccc12 | 48.3 | < 50 | 2.55 | > 50
7 | CC(C)C[C@@H](NC(=O)/C=C/c1ccc(F)cc1)C(=O)N[C@H](CCc1ccccc1)C(=O)Nc1ccnc2cc(Cl)ccc12 | 50 | < 50 | 4.67 | 
8 | CC(C)C[C@@H](NC(=O)/C=C/c1ccc([N+](=O)[O-])cc1)C(=O)N[C@H](CCc1ccccc1)C(=O)Nc1ccnc2cc(Cl)ccc12 | > 50 | > 75 | 1.23 | 
9 | O=C(/C=C/c1cccc(F)c1)Nc1ccnc2cc(Cl)ccc12 | > 50 | < 50 | > 10 | 
10 | CC(C)C[C@@H](NC(=O)/C=C/c1cccc([N+](=O)[O-])c1)C(=O)N[C@H](CCc1ccccc1)C(=O)Nc1ccnc2cc(Cl)ccc12 | 28.1 | < 50 | 2.1 | > 50
11 | CCN(CC)CCCC(C)Nc1ccnc2cc(Cl)ccc12 (centres undefined) |  | > 75 |  | 
12 | C[C@@H]1CC[C@H]2[C@@H](C)C(=O)O[C@@H]3O[C@@]4(C)CC[C@@H]1[C@]32OO4 [ARTEMISININ] |  |  | 0.00876 | 
13 | CC(C)C[C@@H](NC(=O)/C=C/c1cccc(F)c1)C(=O)N[C@H](CCc1ccccc1)C(=O)Nc1ccnc2cc(Cl)ccc12 | 23.1 | < 50 | 5.43 | > 50
14 | Cc1ccc(/C=C/C(=O)Nc2ccnc3cc(Cl)ccc23)cc1 | 28.5 | < 50 | > 10 | > 50
15 | CC(C)C[C@H](NC(=O)[C@H]1O[C@@H]1C(=O)O)C(=O)NCCCCN=C(N)N [E-64] | 0.0246 |  |  | 
16 | CC(C)C[C@@H](NC(=O)/C=C/c1ccc(Cl)cc1)C(=O)N[C@H](CCc1ccccc1)C(=O)Nc1ccnc2cc(Cl)ccc12 | > 50 | < 50 | 2.89 | 
17 | O=C(/C=C/c1cccc([N+](=O)[O-])c1)Nc1ccnc2cc(Cl)ccc12 | 14.2 | < 50 | > 10 | > 50
18 | CC(C)C[C@@H](NC(=O)/C=C/c1ccc(C(C)C)cc1)C(=O)N[C@H](CCc1ccccc1)C(=O)Nc1ccnc2cc(Cl)ccc12 | > 50 | < 50 | 0.83 | 
19 | O=C(/C=C/c1ccc(Br)cc1)Nc1ccnc2cc(Cl)ccc12 | 33.1 | < 50 | > 10 | > 50
20 | O=C(/C=C/c1ccc(F)cc1)Nc1ccnc2cc(Cl)ccc12 | > 50 | < 50 | > 10 | 
21 | O=C(/C=C/c1ccc(Cl)cc1)Nc1ccnc2cc(Cl)ccc12 | 41.3 | < 50 | > 10 | > 50
22 | O=C(/C=C/c1ccc([N+](=O)[O-])cc1)Nc1ccnc2cc(Cl)ccc12 | > 50 | < 50 | > 10 | 
23 | CC(C)C[C@@H](NC(=O)/C=C/c1ccc(N)cc1)C(=O)N[C@H](CCc1ccccc1)C(=O)Nc1ccnc2cc(Cl)ccc12 | 20.3 | > 75 | 3.28 | > 50
24 | COc1ccc(/C=C/C(=O)N[C@H](CC(C)C)C(=O)N[C@H](CCc2ccccc2)C(=O)Nc2ccnc3cc(Cl)ccc23)cc1 | > 50 | 50 | 10.8 | 
25 | O=C(/C=C/c1ccccc1[N+](=O)[O-])Nc1ccnc2cc(Cl)ccc12 | 23.6 | < 50 | > 10 | > 50
26 | Cc1ccc(/C=C/C(=O)N[C@H](CC(C)C)C(=O)N[C@H](CCc2ccccc2)C(=O)Nc2ccnc3cc(Cl)ccc23)cc1 | > 50 | > 75 | 1.96 | 
27 | CC(C)C[C@H](NC(=O)/C=C/c1ccccc1)C(=O)N[C@@H](CCc1ccccc1)C(=O)Nc1ccnc2cc(Cl)ccc12 | 50 |  | 8 | 
